Measured values from ChEMBL document CHEMBL1177751, “Antifungal and cytotoxic activity of withanolides from Acnistus arborescens” (J Nat Prod, 2010).

Assays:
[1] = Cytotoxicity against imatinib and dasatinib-resistant mouse DA1-3b/M2 cells after 72 hrs by MTT assay; format: functional, cell-based
In short: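 Cells seeded at 10^4/well and exposed to compound or DMSO vehicle for 72 h. MTT added for the final 4 h, absorbance read at 490 nm; triplicate, camptothecin as positive control. K562R, DA1-3b/M2 and bone marrow cells (three healthy donors) grown in RPMI 1640 + 1% glutamine, 1% penicillin/streptomycin, 10% FCS. EML-C1 cultured per ATCC instructions.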

Pneumocystis carinii = assay: Antifungal activity against Pneumocystis carinii after 4 days by RAL-555 staining based microscopy; format: functional, organism-based; settings: 96 h
In short: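 Pneumocystis carinii came from the lungs of athymic Lou nu/nu rats that were dexamethasone-immunosuppressed and infected. Broth microdilution in DMEM + 10% FCS, 1.0 × 10^6 organisms/mL, final drug 1.1 × 10^-5 to 212.3 µM diluted from DMSO stocks. Incubated 4 days at 37 °C, 5% CO2, with a drug-free control. Smears stained with RAL-555 and counted microscopically; triplicate. Hill (Emax sigmoid) model used.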

Row | IC50 (Pneumocystis carinii) | SMILES | IC50 [1]
1 | – | CC[C@@]1(O)C(=O)OCc2c1cc1n(c2=O)Cc2cc3ccccc3nc2-1 [CAMPTOTHECIN] | 0.03 µM
2 | 0.084 µM | N=C(N)c1ccc(OCCCCCOc2ccc(C(=N)N)cc2)cc1 [PENTAMIDINE] | –
